Measured values reported in ChEMBL document CHEMBL1124216, “A novel class of potential central nervous system agents. 3-Phenyl-2-(1-piperazinyl)-5H-1-benzazepines” (1988).

tested on: Mus musculus; test: Antipentylene tetrazole activity was determined in mice when administered perorally; type: functional; conditions: po
Method in brief: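 Groups of five male Std-ddY mice received compound orally in 0.5% tragacanth, then pentylenetetrazole 175 mg/kg ip. Blockade of the tonic extensor component scored as anticonvulsant. ED50 was the dose protecting 50% of animals (Litchfield-Wilcoxon).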

**Q.** How did the ED50 turn out when `Cl.Cl.OCCN1CCN(C2=Nc3ccc(Cl)cc3CC=C2c2ccccc2)CC1` was run?
**A.** 26.5 mg/kg

**Q.** `CN1CCN(C2=Nc3ccc(F)cc3CC=C2c2ccccc2)CC1.Cl.Cl` was tested. Which ED50 did it give?
**A.** > 200 mg/kg

**Q.** Which ED50 does the source give for `CCN1CCN(C2=Nc3ccc(Br)cc3CC=C2c2ccccc2)CC1.Cl.Cl` here?
**A.** 17.2 mg/kg

**Q.** `CCN1CCN(C2=Nc3ccc(F)cc3CC=C2c2ccccc2)CC1.Cl.Cl` was tested. Which ED50 did it give?
**A.** > 100 mg/kg

**Q.** `Cc1ccc2c(c1)CC=C(c1ccccc1)C(N1CCN(C)CC1)=N2.Cl.Cl` was tested. Which ED50 did it give?
**A.** 50.9 mg/kg

**Q.** For `CN1CCN(C2=Nc3ccc(Br)cc3CC=C2c2ccccc2)CC1.Cl.Cl`, which ED50 is on record?
**A.** 8.3 mg/kg

tested on: Mus musculus; test: Antiexploratory activity (EXPL) of mice determined by an antimex activity meter, 100 mg/kg of dose was administered perorally; No inhibition; type: functional; conditions: route oral

**Q.** For `Cl.Cl.OCCN1CCN(C2=Nc3ccc(Cl)cc3CC=C2c2ccccc2)CC1`, which inhibition in vivo at 100 mg/kg is on record?
**A.** < 30%

**Q.** How did the inhibition in vivo at 100 mg/kg turn out when `C#CCN1CCN(C2=Nc3ccc(Br)cc3CC=C2c2ccccc2)CC1` was run?
**A.** < 30%

**Q.** With `CCN1CCN(C2=Nc3ccc(Br)cc3CC=C2c2ccccc2)CC1.Cl.Cl` as the compound, how does the inhibition in vivo at 100 mg/kg read?
**A.** < 30%

**Q.** Which inhibition in vivo at 100 mg/kg does the source give for `Cc1ccc2c(c1)CC=C(c1ccccc1)C(N1CCN(C)CC1)=N2.Cl.Cl` here?
**A.** < 30%

**Q.** Which inhibition in vivo at 100 mg/kg does the source give for `CN1CCN(C2=Nc3ccc(Br)cc3CC=C2c2ccccc2)CC1.Cl.Cl` here?
**A.** < 30%

tested on: Mus musculus; test: Antitremorine activity(TRM) of mice after peroral administration of 100 mg/kg of compound; type: functional; conditions: route oral

**Q.** `C#CCN1CCN(C2=Nc3ccc(Br)cc3CC=C2c2ccccc2)CC1` was tested. Which inhibition in vivo at 100 mg/kg did it give?
**A.** < 30%

**Q.** With `CN1CCN(C2=Nc3ccc(Br)cc3CC=C2c2ccccc2)CC1.Cl.Cl` as the compound, how does the inhibition in vivo at 100 mg/kg read?
**A.** > 71%

tested on: Mus musculus; test: Antiexploratory activity (EXPL) of mice determined by an antimex activity meter,100 mg/kg of dose was administered perorally; No inhibition; type: functional; conditions: not given

**Q.** Which Inhibition does the source give for `Cl.OC1(c2ccc(Cl)cc2)CCN(C2=Nc3ccc(Br)cc3CC=C2c2ccccc2)CC1` here?
**A.** <30%

tested on: Mus musculus; test: Antimaximal electroshock seizure (MES) activity in mice after peroral administration of 100 mg/kg of compound; 5/5; type: functional; conditions: route oral

**Q.** How did the Activity turn out when `CN1CCN(C2=Nc3ccc(Br)cc3CC=C2c2ccccc2)CC1.Cl.Cl` was run?
**A.** 5

tested on: Mus musculus; test: Antitremorine activity(TRM) of mice after peroral administration of 100 mg/kg of compound; No inhibition; type: functional; conditions: route oral

**Q.** For `CN1CCN(C2=Nc3ccc(F)cc3CC=C2c2ccccc2)CC1.Cl.Cl`, which inhibition in vivo at 100 mg/kg is on record?
**A.** < 30%

**Q.** How did the inhibition in vivo at 100 mg/kg turn out when `Cl.OC1(c2ccc(Cl)cc2)CCN(C2=Nc3ccc(Br)cc3CC=C2c2ccccc2)CC1` was run?
**A.** < 30%

**Q.** With `CCN1CCN(C2=Nc3ccc(Br)cc3CC=C2c2ccccc2)CC1.Cl.Cl` as the compound, how does the inhibition in vivo at 100 mg/kg read?
**A.** < 30%

**Q.** How did the inhibition in vivo at 100 mg/kg turn out when `CCN1CCN(C2=Nc3ccc(F)cc3CC=C2c2ccccc2)CC1.Cl.Cl` was run?
**A.** < 30%

**Q.** For `Cc1ccc2c(c1)CC=C(c1ccccc1)C(N1CCN(C)CC1)=N2.Cl.Cl`, which inhibition in vivo at 100 mg/kg is on record?
**A.** < 30%

tested on: Mus musculus; test: Antimaximal electroshock seizure (MES) activity in mice after peroral administration of 100 mg/kg of compound; 3/5; type: functional; conditions: route oral

**Q.** Which Activity does the source give for `CCN1CCN(C2=Nc3ccc(Br)cc3CC=C2c2ccccc2)CC1.Cl.Cl` here?
**A.** 3

**Q.** How did the Activity turn out when `Cc1ccc2c(c1)CC=C(c1ccccc1)C(N1CCN(C)CC1)=N2.Cl.Cl` was run?
**A.** 3

tested on: Mus musculus; test: Antiexploratory activity (EXPL) of mice determined by an antimex activity meter, 100 mg/kg of dose was administered perorally; Moderate inhibition (51-71%); type: functional; conditions: route oral

**Q.** How did the inhibition in vivo at 100 mg/kg turn out when `CCN1CCN(C2=Nc3ccc(F)cc3CC=C2c2ccccc2)CC1.Cl.Cl` was run?
**A.** 51%

tested on: Mus musculus; test: Antimaximal electroshock seizure (MES) activity in mice after peroral administration of 10 mg/kg of compound; 0/5; type: functional; conditions: route oral

**Q.** How did the Activity turn out when `Cl.Cl.OCCN1CCN(C2=Nc3ccc(Cl)cc3CC=C2c2ccccc2)CC1` was run?
**A.** 0

tested on: Mus musculus; test: Antimaximal electroshock seizure activity was determined in mice when administered perorally; type: functional; conditions: po

**Q.** `Cl.Cl.OCCN1CCN(C2=Nc3ccc(Cl)cc3CC=C2c2ccccc2)CC1` was tested. Which ED50 did it give?
**A.** 49.5 mg/kg

**Q.** With `CN1CCN(C2=Nc3ccc(F)cc3CC=C2c2ccccc2)CC1.Cl.Cl` as the compound, how does the ED50 read?
**A.** > 500 mg/kg

**Q.** For `CCN1CCN(C2=Nc3ccc(Br)cc3CC=C2c2ccccc2)CC1.Cl.Cl`, which ED50 is on record?
**A.** 30.7 mg/kg

**Q.** Which ED50 does the source give for `CCN1CCN(C2=Nc3ccc(F)cc3CC=C2c2ccccc2)CC1.Cl.Cl` here?
**A.** > 500 mg/kg

**Q.** How did the ED50 turn out when `Cc1ccc2c(c1)CC=C(c1ccccc1)C(N1CCN(C)CC1)=N2.Cl.Cl` was run?
**A.** 86.1 mg/kg

**Q.** For `CN1CCN(C2=Nc3ccc(Br)cc3CC=C2c2ccccc2)CC1.Cl.Cl`, which ED50 is on record?
**A.** 31.2 mg/kg

tested on: Mus musculus; test: Antimaximal electroshock seizure (MES) activity in mice after peroral administration of 100 mg/kg of compound; 4/5; type: functional; conditions: route oral

**Q.** For `Cl.Cl.OCCN1CCN(C2=Nc3ccc(Cl)cc3CC=C2c2ccccc2)CC1`, which Activity is on record?
**A.** 4

tested on: Mus musculus; test: Antimaximal electroshock seizure (MES) activity in mice after peroral administration of 100 mg/kg of compound; 0/5; type: functional; conditions: route oral

**Q.** How did the Activity turn out when `CN1CCN(C2=Nc3ccc(F)cc3CC=C2c2ccccc2)CC1.Cl.Cl` was run?
**A.** 0

**Q.** Which Activity does the source give for `Cl.OC1(c2ccc(Cl)cc2)CCN(C2=Nc3ccc(Br)cc3CC=C2c2ccccc2)CC1` here?
**A.** 0

**Q.** For `C#CCN1CCN(C2=Nc3ccc(Br)cc3CC=C2c2ccccc2)CC1`, which Activity is on record?
**A.** 0

**Q.** Which Activity does the source give for `CCN1CCN(C2=Nc3ccc(F)cc3CC=C2c2ccccc2)CC1.Cl.Cl` here?
**A.** 0

tested on: Mus musculus; test: Antiexploratory activity (EXPL) of mice determined by an antimex activity meter, 100 mg/kg of dose was administered perorally; Slight inhibition (31-50%); type: functional; conditions: route oral

**Q.** For `CN1CCN(C2=Nc3ccc(F)cc3CC=C2c2ccccc2)CC1.Cl.Cl`, which inhibition in vivo at 100 mg/kg is on record?
**A.** 31%

tested on: Mus musculus; test: Antitremorine activity(TRM) of mice after peroral administration of 100 mg/kg of compound; Moderate inhibition (51-71%); type: functional; conditions: route oral

**Q.** How did the inhibition in vivo at 100 mg/kg turn out when `Cl.Cl.OCCN1CCN(C2=Nc3ccc(Cl)cc3CC=C2c2ccccc2)CC1` was run?
**A.** 51%

tested on: Mus musculus; test: Antireserpine activity (RES) of mice after peroral administration of 100 mg/kg of compound; No inhibition; type: functional; conditions: route oral

**Q.** Which inhibition in vivo at 100 mg/kg does the source give for `Cl.Cl.OCCN1CCN(C2=Nc3ccc(Cl)cc3CC=C2c2ccccc2)CC1` here?
**A.** < 30%

**Q.** For `CN1CCN(C2=Nc3ccc(F)cc3CC=C2c2ccccc2)CC1.Cl.Cl`, which inhibition in vivo at 100 mg/kg is on record?
**A.** < 30%

**Q.** How did the inhibition in vivo at 100 mg/kg turn out when `Cl.OC1(c2ccc(Cl)cc2)CCN(C2=Nc3ccc(Br)cc3CC=C2c2ccccc2)CC1` was run?
**A.** < 30%

**Q.** How did the inhibition in vivo at 100 mg/kg turn out when `C#CCN1CCN(C2=Nc3ccc(Br)cc3CC=C2c2ccccc2)CC1` was run?
**A.** < 30%

**Q.** How did the inhibition in vivo at 100 mg/kg turn out when `CCN1CCN(C2=Nc3ccc(Br)cc3CC=C2c2ccccc2)CC1.Cl.Cl` was run?
**A.** < 30%

**Q.** For `CCN1CCN(C2=Nc3ccc(F)cc3CC=C2c2ccccc2)CC1.Cl.Cl`, which inhibition in vivo at 100 mg/kg is on record?
**A.** < 30%

**Q.** `Cc1ccc2c(c1)CC=C(c1ccccc1)C(N1CCN(C)CC1)=N2.Cl.Cl` was tested. Which inhibition in vivo at 100 mg/kg did it give?
**A.** < 30%

**Q.** Which inhibition in vivo at 100 mg/kg does the source give for `CN1CCN(C2=Nc3ccc(Br)cc3CC=C2c2ccccc2)CC1.Cl.Cl` here?
**A.** < 30%
